How the values were obtained:
[1] = target: Serine/threonine-protein kinase Nek1 (Homo sapiens) (UniProt Q96PY6); test: Binding affinity to wild-type human partial length NEK1 (M1 to K278 residues) expressed in bacterial expression system assessed as residual binding level at 1 uM by Kinomescan method relative to control
[2] = target: Ephrin type-A receptor 7 (Homo sapiens) (UniProt Q15375); test: Binding affinity to wild-type human partial length EPHA7 (Y608 to S912 residues) expressed in bacterial expression system assessed as residual binding level at 1 uM by Kinomescan method relative to control
[3] = target: Serine/threonine-protein kinase 10 (Homo sapiens) (UniProt O94804); test: Binding affinity to wild-type human partial length LOK (E16 to V314 residues) expressed in bacterial expression system assessed as residual binding level at 1 uM by Kinomescan method relative to control
[4] = target: Inhibitor of nuclear factor kappa-B kinase subunit alpha (Homo sapiens) (UniProt O15111); test: Binding affinity to wild-type human full length IKK-alpha (M1 to E745 residues) expressed in mammalian expression system assessed as residual binding level at 1 uM by Kinomescan method relative to control
Procedure, shortened: (§1)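 Single-point kinome-wide KINOMEscan binding panel, test compound at 1 μM, run by the provider's standard protocol.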

[5] = target: Dual specificity protein kinase CLK2 (Homo sapiens) (UniProt P49760); test: Binding affinity to wild-type human partial length CLK2 (D144 to R498 residues) expressed in bacterial expression system assessed as residual binding level at 1 uM by Kinomescan method relative to control
[6] = target: Dual specificity testis-specific protein kinase 1 (Homo sapiens) (UniProt Q15569); test: Binding affinity to wild-type human full length TESK1 (R37 to S626 residues) expressed in bacterial expression system assessed as residual binding level at 1 uM by Kinomescan method relative to control
[7] = target: NUAK family SNF1-like kinase 1 (Homo sapiens) (UniProt O60285); test: Binding affinity to wild-type human partial length ARK5 (E25 to I332 residues) expressed in bacterial expression system assessed as residual binding level at 1 uM by Kinomescan method relative to control
[8] = target: SRSF protein kinase 1 (Homo sapiens) (UniProt Q96SB4); test: Binding affinity to wild-type human full length SRPK1 (M1 to S655 residues) expressed in bacterial expression system assessed as residual binding level at 1 uM by Kinomescan method relative to control; procedure, shortened: as §1
[9] = target: MAP kinase-interacting serine/threonine-protein kinase 2 (Homo sapiens) (UniProt Q9HBH9); test: Binding affinity to wild-type human partial length MKNK2 (G63 to S388 residues) expressed in mammalian expression system assessed as residual binding level at 1 uM by Kinomescan method relative to control
[10] = target: LIM domain kinase 2 (Homo sapiens) (UniProt P53671); test: Binding affinity to wild-type human full length LIMK2 (M1 to P638 residues) expressed in bacterial expression system assessed as residual binding level at 1 uM by Kinomescan method relative to control; procedure, shortened: as §1
[11] = target: 1-phosphatidylinositol 3-phosphate 5-kinase (Homo sapiens) (UniProt Q9Y2I7); test: Binding affinity to wild-type human partial length PIKFYVE (F1512 to C2098 residues) expressed in mammalian expression system assessed as residual binding level at 1 uM by Kinomescan method relative to control
[12] = system: Serine/threonine-protein kinase B-raf (Homo sapiens), P15056 [V600E]; test: Binding affinity to human partial length BRAF V600E mutant (S429 to E741 residues) expressed in mammalian expression system assessed as residual binding level at 1 uM by Kinomescan method relative to control
[13] = target: Serine/threonine-protein kinase Chk2 (Homo sapiens) (UniProt O96017); test: Binding affinity to wild-type human partial length CHEK2 (S253 to E574 residues) expressed in bacterial expression system assessed as residual binding level at 1 uM by Kinomescan method relative to control
[14] = target: Calcium/calmodulin-dependent protein kinase type 1G (Homo sapiens) (UniProt Q96NX5); test: Binding affinity to wild-type human partial length CAMK1G (M1 to A342 residues) expressed in bacterial expression system assessed as residual binding level at 1 uM by Kinomescan method relative to control
[15] = target: MAP kinase-activated protein kinase 2 (Homo sapiens) (UniProt P49137); test: Binding affinity to wild-type human partial length MAPKAPK2 (V48 to D345 residues) expressed in bacterial expression system assessed as residual binding level at 1 uM by Kinomescan method relative to control
[16] = target: Mitogen-activated protein kinase kinase kinase 20 (Homo sapiens) (UniProt Q9NYL2); test: Binding affinity to wild-type human partial length ZAK (M1 to L331 residues) expressed in bacterial expression system assessed as residual binding level at 1 uM by Kinomescan method relative to control
[17] = system: Hepatocyte growth factor receptor (Homo sapiens), P08581 [M1250T]; test: Binding affinity to human partial length MET M1250T mutant (D1010 to S1367 residues) expressed in bacterial expression system assessed as residual binding level at 1 uM by Kinomescan method relative to control
Procedure, shortened: (§2)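 Kinome-wide selectivity panel run by the KINOMEscan method, with the test compound at a single concentration of 1 μM. Wild-type and mutant kinases were profiled in the same screen.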

[18] = target: Serine/threonine-protein kinase 33 (Homo sapiens) (UniProt Q9BYT3); test: Binding affinity to wild-type human full length STK33 (M1 to L514 residues) expressed in bacterial expression system assessed as residual binding level at 1 uM by Kinomescan method relative to control
[19] = target: Serine/threonine-protein kinase pim-2 (Homo sapiens) (UniProt Q9P1W9); test: Binding affinity to wild-type human partial length PIM2 (M1 to E291 residues) expressed in bacterial expression system assessed as residual binding level at 1 uM by Kinomescan method relative to control
[20] = target: CDK4/Cyclin D3 (Homo sapiens) (UniProt P11802+P30281); test: Binding affinity to wild-type human full length CDK4/cyclinD3 (M1 to E303 residues) expressed in mammalian expression system assessed as residual binding level at 1 uM by Kinomescan method relative to control
[21] = target: Receptor-interacting serine/threonine-protein kinase 1 (Homo sapiens) (UniProt Q13546); test: Binding affinity to wild-type human partial length RIPK1 (M1 to K305 residues) expressed in bacterial expression system assessed as residual binding level at 1 uM by Kinomescan method relative to control
[22] = target: Peripheral plasma membrane protein CASK (Homo sapiens) (UniProt O14936); test: Binding affinity to wild-type human partial length CASK (M1 to H315 residues) expressed in mammalian expression system assessed as residual binding level at 1 uM by Kinomescan method relative to control
[23] = system: Receptor-type tyrosine-protein kinase FLT3 (Homo sapiens), P36888 [N841I]; test: Binding affinity to human partial length FLT3 N841I mutant (V592 to Y969 residues) expressed in bacterial expression system assessed as residual binding level at 1 uM by Kinomescan method relative to control; procedure, shortened: as §2

Sequence of Inhibitor of nuclear factor kappa-B kinase subunit alpha (Homo sapiens) (O15111 whole entry, the tested form may be a part): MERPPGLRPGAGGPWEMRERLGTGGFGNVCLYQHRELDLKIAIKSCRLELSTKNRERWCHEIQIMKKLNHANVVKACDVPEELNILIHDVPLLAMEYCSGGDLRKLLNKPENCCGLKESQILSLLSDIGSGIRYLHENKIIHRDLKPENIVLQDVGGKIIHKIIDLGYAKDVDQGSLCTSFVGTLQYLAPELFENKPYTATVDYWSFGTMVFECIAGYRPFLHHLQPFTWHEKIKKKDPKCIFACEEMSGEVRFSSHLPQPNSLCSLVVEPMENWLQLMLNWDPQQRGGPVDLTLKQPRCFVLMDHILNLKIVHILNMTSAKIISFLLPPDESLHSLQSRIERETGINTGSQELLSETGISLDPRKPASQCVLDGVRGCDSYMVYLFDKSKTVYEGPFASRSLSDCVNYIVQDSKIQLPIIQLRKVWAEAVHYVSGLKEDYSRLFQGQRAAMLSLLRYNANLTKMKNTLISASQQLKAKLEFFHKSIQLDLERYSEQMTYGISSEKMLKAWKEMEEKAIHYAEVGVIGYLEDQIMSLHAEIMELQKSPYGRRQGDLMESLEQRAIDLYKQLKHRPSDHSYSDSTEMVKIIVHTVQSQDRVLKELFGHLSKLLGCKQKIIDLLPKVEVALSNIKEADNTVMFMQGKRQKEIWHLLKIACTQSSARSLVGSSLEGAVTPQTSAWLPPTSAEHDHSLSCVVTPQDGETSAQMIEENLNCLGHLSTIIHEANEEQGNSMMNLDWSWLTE
Sequence of Serine/threonine-protein kinase B-raf (Homo sapiens), P15056 [V600E] (P15056 whole entry V600E, the tested form may be a part): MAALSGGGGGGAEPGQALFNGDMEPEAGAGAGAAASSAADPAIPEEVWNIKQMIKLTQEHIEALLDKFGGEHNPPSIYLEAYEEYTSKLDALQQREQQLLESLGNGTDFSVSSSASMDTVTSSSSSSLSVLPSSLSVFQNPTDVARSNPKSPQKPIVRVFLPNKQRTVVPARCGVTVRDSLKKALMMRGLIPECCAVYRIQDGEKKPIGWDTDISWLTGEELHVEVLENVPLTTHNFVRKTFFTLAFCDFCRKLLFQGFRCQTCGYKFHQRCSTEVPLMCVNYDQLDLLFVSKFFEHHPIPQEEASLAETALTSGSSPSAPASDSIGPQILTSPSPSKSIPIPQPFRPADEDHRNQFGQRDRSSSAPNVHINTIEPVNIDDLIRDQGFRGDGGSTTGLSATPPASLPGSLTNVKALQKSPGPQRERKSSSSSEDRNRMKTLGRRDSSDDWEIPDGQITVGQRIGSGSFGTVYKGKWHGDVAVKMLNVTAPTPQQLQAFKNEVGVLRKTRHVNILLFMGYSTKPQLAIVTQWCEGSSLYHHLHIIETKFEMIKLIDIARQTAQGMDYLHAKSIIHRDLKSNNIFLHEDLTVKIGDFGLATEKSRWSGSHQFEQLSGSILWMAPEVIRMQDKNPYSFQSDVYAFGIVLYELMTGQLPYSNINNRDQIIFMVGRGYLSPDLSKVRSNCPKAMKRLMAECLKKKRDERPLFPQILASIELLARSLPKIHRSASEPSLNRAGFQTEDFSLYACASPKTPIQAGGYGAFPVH
Sequence of Ephrin type-A receptor 7 (Homo sapiens) (Q15375 28-998 limits assumed): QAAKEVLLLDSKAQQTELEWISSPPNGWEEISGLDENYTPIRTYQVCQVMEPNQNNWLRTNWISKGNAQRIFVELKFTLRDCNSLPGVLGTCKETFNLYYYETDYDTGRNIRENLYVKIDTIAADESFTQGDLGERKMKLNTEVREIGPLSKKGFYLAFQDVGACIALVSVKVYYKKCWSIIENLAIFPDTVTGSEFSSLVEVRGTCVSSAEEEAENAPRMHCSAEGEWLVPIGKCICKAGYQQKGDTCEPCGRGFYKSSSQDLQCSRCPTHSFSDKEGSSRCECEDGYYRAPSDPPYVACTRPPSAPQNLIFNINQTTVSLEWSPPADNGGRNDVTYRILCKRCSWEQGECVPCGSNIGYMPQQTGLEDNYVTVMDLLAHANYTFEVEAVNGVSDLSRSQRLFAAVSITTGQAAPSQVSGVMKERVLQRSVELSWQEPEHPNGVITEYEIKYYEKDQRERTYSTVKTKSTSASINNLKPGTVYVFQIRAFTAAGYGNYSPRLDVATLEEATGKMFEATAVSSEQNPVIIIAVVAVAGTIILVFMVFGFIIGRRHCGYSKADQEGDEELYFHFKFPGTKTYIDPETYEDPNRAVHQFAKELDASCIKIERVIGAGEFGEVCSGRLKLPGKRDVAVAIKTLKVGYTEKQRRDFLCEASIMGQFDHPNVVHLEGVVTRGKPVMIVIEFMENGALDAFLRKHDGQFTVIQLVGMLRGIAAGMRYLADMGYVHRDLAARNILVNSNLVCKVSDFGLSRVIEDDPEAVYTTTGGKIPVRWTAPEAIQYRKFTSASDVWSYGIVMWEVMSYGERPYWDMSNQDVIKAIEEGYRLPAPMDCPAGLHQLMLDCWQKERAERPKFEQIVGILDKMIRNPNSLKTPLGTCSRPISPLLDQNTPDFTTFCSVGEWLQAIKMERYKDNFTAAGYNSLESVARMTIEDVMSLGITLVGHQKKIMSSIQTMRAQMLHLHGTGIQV
Sequence of Serine/threonine-protein kinase Chk2 (Homo sapiens) (O96017 whole entry, the tested form may be a part): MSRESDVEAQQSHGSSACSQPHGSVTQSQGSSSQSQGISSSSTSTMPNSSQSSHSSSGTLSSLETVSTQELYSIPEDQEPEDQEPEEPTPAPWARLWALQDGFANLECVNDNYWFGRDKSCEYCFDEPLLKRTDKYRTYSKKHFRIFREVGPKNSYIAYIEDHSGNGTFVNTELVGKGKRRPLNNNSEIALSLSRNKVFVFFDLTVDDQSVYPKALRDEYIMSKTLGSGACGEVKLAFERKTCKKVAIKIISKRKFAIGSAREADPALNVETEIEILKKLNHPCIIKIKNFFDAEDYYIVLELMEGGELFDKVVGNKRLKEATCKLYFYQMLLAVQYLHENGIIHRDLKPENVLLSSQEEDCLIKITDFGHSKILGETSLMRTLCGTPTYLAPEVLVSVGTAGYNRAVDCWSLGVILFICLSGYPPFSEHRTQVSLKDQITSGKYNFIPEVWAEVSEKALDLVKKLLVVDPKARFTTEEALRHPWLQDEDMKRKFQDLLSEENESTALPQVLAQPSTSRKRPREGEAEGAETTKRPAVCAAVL
Sequence of Serine/threonine-protein kinase 10 (Homo sapiens) (O94804 whole entry, looked up, the tested form may be a part): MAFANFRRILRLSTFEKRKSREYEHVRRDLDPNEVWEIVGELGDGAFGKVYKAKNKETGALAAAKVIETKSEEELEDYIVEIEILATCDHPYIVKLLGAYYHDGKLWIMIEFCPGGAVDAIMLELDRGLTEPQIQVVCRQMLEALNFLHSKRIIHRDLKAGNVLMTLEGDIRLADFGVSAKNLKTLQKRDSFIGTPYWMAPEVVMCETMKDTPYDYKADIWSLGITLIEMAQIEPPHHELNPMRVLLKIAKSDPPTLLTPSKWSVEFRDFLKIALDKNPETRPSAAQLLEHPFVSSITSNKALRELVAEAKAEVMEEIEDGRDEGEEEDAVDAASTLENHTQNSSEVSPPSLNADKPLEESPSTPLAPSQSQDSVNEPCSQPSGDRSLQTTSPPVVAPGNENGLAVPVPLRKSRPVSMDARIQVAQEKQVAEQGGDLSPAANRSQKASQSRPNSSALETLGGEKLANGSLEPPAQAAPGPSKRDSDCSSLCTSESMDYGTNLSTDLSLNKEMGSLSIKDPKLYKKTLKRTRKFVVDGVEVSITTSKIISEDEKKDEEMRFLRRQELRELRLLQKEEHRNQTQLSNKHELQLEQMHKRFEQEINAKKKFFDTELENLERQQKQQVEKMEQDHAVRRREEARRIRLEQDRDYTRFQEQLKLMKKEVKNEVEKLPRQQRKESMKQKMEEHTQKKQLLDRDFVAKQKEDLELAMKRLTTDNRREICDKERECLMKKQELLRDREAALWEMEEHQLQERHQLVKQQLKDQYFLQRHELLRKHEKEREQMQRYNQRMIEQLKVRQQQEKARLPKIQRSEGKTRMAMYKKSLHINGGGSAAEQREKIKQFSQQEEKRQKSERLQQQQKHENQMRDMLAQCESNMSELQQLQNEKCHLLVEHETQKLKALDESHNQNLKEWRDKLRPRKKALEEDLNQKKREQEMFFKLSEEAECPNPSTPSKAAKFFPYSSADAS
Sequence of NUAK family SNF1-like kinase 1 (Homo sapiens) (O60285 whole entry, the tested form may be a part): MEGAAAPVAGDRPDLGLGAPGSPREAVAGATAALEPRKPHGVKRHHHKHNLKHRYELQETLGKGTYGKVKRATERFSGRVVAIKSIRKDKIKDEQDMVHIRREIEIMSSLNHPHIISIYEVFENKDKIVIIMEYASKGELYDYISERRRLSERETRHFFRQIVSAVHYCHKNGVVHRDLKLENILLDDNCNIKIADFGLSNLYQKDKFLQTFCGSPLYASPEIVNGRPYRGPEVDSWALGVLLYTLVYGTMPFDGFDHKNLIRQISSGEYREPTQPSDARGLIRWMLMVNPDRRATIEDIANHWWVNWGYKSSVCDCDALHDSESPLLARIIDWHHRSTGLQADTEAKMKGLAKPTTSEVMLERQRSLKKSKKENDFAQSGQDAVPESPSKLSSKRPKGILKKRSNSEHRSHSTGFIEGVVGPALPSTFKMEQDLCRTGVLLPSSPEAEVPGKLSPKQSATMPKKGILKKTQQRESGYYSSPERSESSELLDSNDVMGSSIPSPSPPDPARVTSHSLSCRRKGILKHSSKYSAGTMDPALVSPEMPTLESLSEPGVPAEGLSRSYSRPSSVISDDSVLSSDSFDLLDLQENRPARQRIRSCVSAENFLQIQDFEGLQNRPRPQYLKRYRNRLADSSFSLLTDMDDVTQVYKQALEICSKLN
Sequence of Serine/threonine-protein kinase pim-2 (Homo sapiens) (Q9P1W9 whole entry, looked up, the tested form may be a part): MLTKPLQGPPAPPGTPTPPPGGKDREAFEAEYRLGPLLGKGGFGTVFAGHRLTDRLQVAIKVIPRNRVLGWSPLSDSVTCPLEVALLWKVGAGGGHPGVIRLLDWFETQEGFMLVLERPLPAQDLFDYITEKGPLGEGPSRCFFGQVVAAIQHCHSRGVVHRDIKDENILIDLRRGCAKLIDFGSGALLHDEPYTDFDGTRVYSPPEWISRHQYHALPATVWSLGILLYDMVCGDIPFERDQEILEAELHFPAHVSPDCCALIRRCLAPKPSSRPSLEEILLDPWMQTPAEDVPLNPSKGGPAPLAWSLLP

`C=CC(=O)Nc1cc(Nc2ncc(Cl)c(Nc3ccccc3S(=O)(=O)C(C)C)n2)c(OC)cc1N(C)CCN(C)C` was tested, and the Activity [1] was 68%, the Activity [2] was 68% and the Activity [3] was 0%. For the same compound, the Activity [4] was 96%, the Activity [5] was 1.7% and the Activity [6] was 91%. For the same compound, the Activity [7] was 8.1%, the Activity [8] was 28% and the Activity [9] was 26%. It also gave an Activity [10] of 73%, an Activity [11] of 100% and an Activity [12] of 88%. It also gave an Activity [13] of 0.35%, an Activity [14] of 45% and an Activity [15] of 100%. It also gave an Activity [16] of 86%, an Activity [17] of 14% and an Activity [18] of 2%. The Activity [19] was 100%, the Activity [20] was 55% and the Activity [21] was 82%. It also gave an Activity [22] of 95% and an Activity [23] of 6.8%.

Source: ChEMBL document CHEMBL4382192, “Discovery of a potent dual ALK and EGFR T790M inhibitor” (Eur J Med Chem, 2017)
